Tested on: PLAAT2–5
Test: gel-based competitive ABPP, statements for all tested PLAAT members
Format: biochemical, human
Conditions: for activity on PLAAT2–5 (in words): 10 μM inhibitor, 30 min, active = residual protein labeling ≤50%; for hit potency for all tested PLAAT members (in words): focused library screen
Summary of the method: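 Human PLAAT cDNA (C-terminal FLAG, pcDNA3.1) was PEI-transfected into HEK293T; cytosol came from a 100,000g spin. Cytosol was preincubated with test compound (30 min, rt), then MB064 (20 min, rt). Conditions: PLAAT2 0.25 μg/μL, 250 nM; PLAAT3 0.5 μg/μL, 250 nM; PLAAT4/5 1 μg/μL, 500 nM. In-gel fluorescence was normalized to Coomassie, in triplicate. Single-concentration screen or IC50 from dose–response curves.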

SMILES	activity on PLAAT2–5 (in words)	hit potency for all tested PLAAT members (in words)
O=C(CCc1ccc(Cl)cc1)C(=O)N1CCOCC1 [Compound 15]	did not show any activity	
O=C(NCc1ccccc1)C(F)(F)C(O)CCc1ccccc1 (stereo not drawn) [Compound 3]	inactive	
CN(CCc1ccccc1)C(=O)C(=O)CCc1ccc(Cl)cc1 [Compound 12]	complete loss of activity	
O=C(CCc1ccc(Cl)cc1)C(=O)NCCc1ccccc1 [Compound 1, 4-(4-Chlorophenyl)-2-oxo-N-phenethylbutanamide]		submicromolar
COCCN(CCOC)C(=O)C(=O)CCc1ccc(Cl)cc1 [Compound 17]	did not show any activity	
CCN(CCc1ccccc1)C(=O)C(=O)CCc1ccc(Cl)cc1 [Compound 22]	did not show any activity	
O=C(CCc1ccc(Cl)cc1)C(=O)NCCCCc1ccccc1 [Compound 2]		submicromolar
CCOC(=O)C(F)(F)C(O)CCc1ccccc1 (stereo not drawn) [Compound 4]	inactive	
CN(C)C(=O)C(=O)CCc1ccc(Cl)cc1 [Compound 14]	did not show any activity	
O=C(NCCc1ccccc1)C(O)CCc1ccc(Cl)cc1 (stereo not drawn) [Compound 23, 4-(4-Chlorophenyl)-2-hydroxy-N-phenethylbutanamide]	no activity	
O=C(CCc1ccc(Cl)cc1)C(=O)N1CCCCC1 [Compound 13]	did not show any activity	
CN1CCN(C(=O)C(=O)CCc2ccc(Cl)cc2)CC1 [Compound 16]	did not show any activity	

From publication PMC7498158 (Journal of Medicinal Chemistry, 2020)
